Screening results deposited in PubChem by Broad Institute.
SIRT5 block: inhibitors of human sirtuin-5 desuccinylase | inhibition, % at 15 µM | 330,000 tested, 1.1% active | Q9NXA8 | AID 652115 | Purified SirT5, succinyl-peptide AMC, trypsin-coupled fluorescence; in the data active = inhibition above about 15%
F508del corr: correctors of CFTR F508del function in bronchial epithelial cells; activity (quench increase), % at 7.58 µM; CFBE cells, YFP halide quenching; stimulated with forskolin plus potentiator P3; % fluorescence drop versus neutral controls; 350,000 tested, 0.36% active; AID 720511;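 active = mean added fluorescence quench of at least 8% versus neutral control, with both replicates also reaching 8%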;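 note: cells transiently co-express mutant CFTR-F508del with the halide-sensitive YFP; corrector assay measuring rescue of mutant channel to the surface after 24 h compound exposure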
Ecoli rRNA inh: inhibitors of bacterial rRNA selective over humanized ribosomes. E. coli WT GFP vs humanized-ribosome RFP mutants, fluorescence, 24 h; stronger effect = lower value; DMSO median 0, no signal -100. GFP signal change (wild-type ribosome), % (test concentration not listed). 350,000 tested, 1.6% active. AID 720706;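 active = significant combined selectivity score with lowered wild-type GFP, culture density cut under 30%, mutant RFP and density less affected; inactive = any of these conditions unmet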
S100A4 MyoIIA: S100A4-myosin IIA interaction inhibition | 360,000 tested, 0.14% active | inhibition, % at 10.7 µM | S100A4/TAMRA-MyoIIA peptide fluorescence polarization;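 active = mean inhibition of at least 70% across replicates, with every replicate also reaching that level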
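Test system: S100A4 monomer protein. Medium: HEPES buffer with Ca2+, pH 7.2. Reagent: fluorescent myosin IIA peptide, 5 nM. Compound dosing: single-point compound testing. Timing: 5 min between mix addition and reading. Benchmarks: DMSO neutral and TFP positive wells.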
ERAP1 inh: inhibitors of human ERAP1 aminopeptidase; Q9NZ08; recombinant ERAP1, Leu-AMC fluorescence, 60 min; inhibition, % at 10.7 µM; 340,000 tested, 0.15% active; AID 652197;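 active = mean replicate inhibition of at least 30%, or all replicates individually reaching that 30% level; inactive = mean below 30% and not every replicate reaching it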;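 note: 0% = neutral control wells and 100% = L-leucinethiol positive control wells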
Target sequence (Q9NZ08 whole entry, looked up): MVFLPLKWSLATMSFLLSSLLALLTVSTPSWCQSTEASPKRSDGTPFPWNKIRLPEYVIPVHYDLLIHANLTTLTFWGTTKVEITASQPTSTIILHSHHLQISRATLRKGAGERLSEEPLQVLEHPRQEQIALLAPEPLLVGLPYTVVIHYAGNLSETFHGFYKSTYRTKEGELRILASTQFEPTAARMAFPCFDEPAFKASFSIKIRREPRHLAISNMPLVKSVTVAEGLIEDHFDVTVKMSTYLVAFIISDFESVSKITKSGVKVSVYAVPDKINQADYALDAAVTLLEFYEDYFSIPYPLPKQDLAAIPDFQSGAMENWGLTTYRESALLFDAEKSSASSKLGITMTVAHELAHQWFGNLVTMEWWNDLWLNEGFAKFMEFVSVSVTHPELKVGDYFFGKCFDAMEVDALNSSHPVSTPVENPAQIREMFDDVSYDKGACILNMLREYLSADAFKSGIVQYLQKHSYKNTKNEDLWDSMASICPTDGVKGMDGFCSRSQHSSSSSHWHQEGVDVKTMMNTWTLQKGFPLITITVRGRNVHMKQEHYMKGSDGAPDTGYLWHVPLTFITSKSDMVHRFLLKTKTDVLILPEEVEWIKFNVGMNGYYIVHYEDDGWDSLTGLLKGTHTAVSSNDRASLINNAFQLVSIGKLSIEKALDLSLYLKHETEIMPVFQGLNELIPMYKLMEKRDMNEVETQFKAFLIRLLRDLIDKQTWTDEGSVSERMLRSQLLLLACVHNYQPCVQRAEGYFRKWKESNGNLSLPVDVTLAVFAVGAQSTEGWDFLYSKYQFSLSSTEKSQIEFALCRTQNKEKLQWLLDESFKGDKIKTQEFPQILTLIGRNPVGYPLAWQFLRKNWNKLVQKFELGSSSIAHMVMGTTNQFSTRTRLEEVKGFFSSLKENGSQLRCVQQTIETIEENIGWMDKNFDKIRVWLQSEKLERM
Numbers without * were called inactive; ? = inconclusive; . = no result given. This is a sample that favours compounds with a hit; in the whole collection about 3.1% have one here.

SMILES	SIRT5 block	F508del corr	Ecoli rRNA inh	S100A4 MyoIIA	ERAP1 inh
CN(C)/C=C/c1oc2ccc(O)cc2c1[N+](=O)[O-]	23.6*	-0.2	-29.8*	-2.6	8.7
CCOc1ccc(S(=O)(=O)N=C(c2ccccc2)N2CCOCC2)cc1	-7.5	-2.8	6.2	2.7	-3.7
CC(C)CNC(=O)C1Nc2ccccc2C2C=CCC12 (stereo not given)	.	-2.0	4.9	1.2	-4.0
C[C@@H]1CN([C@H](C)CO)C(=O)c2cc(NC(=O)Nc3cccc4ccccc34)ccc2O[C@@H]1CN(C)Cc1ccc(C(=O)Nc2ccccc2N)cc1	15.4*	1.1	-2.2	15.8	2.1
Cc1cc(C)nc(N/N=C/c2sccc2C)n1	19.7*	0.6	8.5	-3.3	2.8
C/C(=N\Nc1ccc2nncn2n1)c1ccccn1	0.2	?	-40.8	-3.7	.
Cc1cccc(C)c1OCC(O)CN1CCN(c2ccccc2)CC1 (stereo not given)	-1.9	4.8	-28.7*	7.7	-2.3
COc1ccc(CN(C)C[C@@H]2Oc3ccc(NS(=O)(=O)c4ccccc4)cc3C(=O)N([C@@H](C)CO)C[C@@H]2C)cc1	1.6	-1.4	8.5	9.1	3.9
O=C(Nc1ccc(C(F)(F)F)cc1)N[C@@H]1CC[C@H](CCn2cc(C3(O)CCCC3)nn2)O[C@@H]1CO	17.8*	1.2	-27.6	20.2	2.1
CCCCSc1nc(N)c(C#N)c(-c2cccs2)c1C#N	0.4	-0.8	-31.4*	-1.8	-2.4
COC(=O)Nc1ccc(SCC(=O)c2ccc(Cl)cc2)cc1	-0.5	-1.1	-36.8	-3.5	4.7
CC(C)Nc1nc(Nc2ccc(Cl)cc2F)c2sccc2n1	.	8.6*	-60.4	-2.8	-0.3
CCOC(=O)CN1C(=O)/C(=C/c2ccc(Cl)cc2)Oc2ccccc21	-4.7	0.2	-4.9	-0.4	-3.5
CCN(CC(=O)Nc1ccccc1OC)CC(=O)Nc1ccccc1C(F)(F)F	.	0.3	6.2	-3.3	-0.7
CO[C@@H]1CC[C@H]2CCN(C)C(=O)[C@H](C)[C@H](OC)CN(C)C(=O)c3cc(C#N)ccc3OC[C@H]1O2	-1.8	-0.8	3.8	0.0	-0.7
C[C@H](CO)N1C[C@H](C)[C@@H](CN(C)Cc2ccc(Oc3ccccc3)cc2)Oc2ccc(NS(=O)(=O)c3ccc(Cl)cc3)cc2CC1=O	18.9*	4.6	-0.8	-42.2	-4.5
Cc1ccccc1OCC(=O)Nc1ccccc1-c1ccccc1	-1.2	0.3	-38.1*	-2.9	0.1
Cc1ccc(CCNC(=O)CCS(=O)(=O)Cc2ccc(C)cc2)cc1	-1.3	-1.4	12.7	-2.0	0.3
Cc1ccc(C(=O)NC(C)c2ccc(-n3ccnc3)cc2)cc1S(=O)(=O)N1CCOCC1 (stereo not given)	0.3	1.4	18.4	-7.0	1.9
COc1ccc(CNC(=O)C[C@@H]2CC[C@@H](NC(=O)CN(C)C)[C@H](CO)O2)cc1	5.1	-0.4	-4.8	-4.5	0.3
CCn1cc(C(=O)O)c(=O)c2cnc(N3CCN(C(=S)Nc4ccccc4Cl)CC3)nc21	15.9*	0.5	-48.2	6.7	.
CO[C@H]1CN(C)C(=O)c2cc(NC(=O)C3CCOCC3)ccc2OC[C@H](C)N(C(C)=O)C[C@H]1C	.	-1.1	0.8	.	.
C[C@H](CO)N1C[C@H](C)[C@H](CN(C)C(=O)Nc2ccc3c(c2)OCO3)Oc2cc(C3=CCCCC3)ccc2S1(=O)=O	13.6	1.6	-2.2	19.8	2.4
Cc1cc(Br)ccc1NC(=O)c1ccco1	-3.3	-0.7	-22.3*	2.3	1.4
CSc1nc(SCC(=O)O)c2sc3nc(-c4ccccc4)c4c(c3c2n1)CCC4	18.5*	1.0	.	1.5	9.6
CC(=O)N1CC(=O)N2[C@H](CO)[C@H](c3ccc(-c4ccc(C#N)cc4)cc3)[C@@H]2C1	.	.	3.9	.	.
CO[C@H]1CN(C)C(=O)c2cc(NC(C)=O)ccc2OC[C@@H](C)N(CCc2ccccc2)C[C@@H]1C	1.5	1.2	-0.2	1.9	-1.9
C[C@@H]1CN([C@@H](C)CO)C(=O)c2cc(NC(=O)Cn3cnnn3)ccc2O[C@@H]1CN(C)CC1CCCCC1	-3.5	0.1	6.9	2.7	-0.1
